Experimental data as given in ChEMBL document CHEMBL3351961, “In vitro antitumor activity evaluation of some 1,2,4-triazine derivatives bearing piperazine amide moiety against breast cancer cells” (Bioorg Med Chem, 2014).
pIC50: −log10 of the molar value. Active and inactive are the calls of the source. No cut-off for these calls is given here.

What was measured:
[1] = test system: MCF7; experiment: Cytotoxicity against human MCF7 cells after 24 hrs by MTT assay; type: functional, cell-based; conditions: MCF7, 24 h, in the assay text read “XTT assay” for “MTT assay”
In short: (§1)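 Cells grown in RPMI with fetal calf serum, penicillin/streptomycin, 37 °C, 5% CO2. Seeded 2 × 10^4 cells/well, then 24 h. Medium replaced with compound at 3.9–500 µg/ml (DMSO stocks diluted in medium, final DMSO under 0.1%). XTT read-out of mitochondrial activity: 3 h at 37 °C, OD 480 nm (reference 680 nm). IC50 by non-linear regression; duplicate experiments; cisplatin positive control.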

[2] = Cytotoxicity against mouse NIH/3T3 cells after 24 hrs by MTT assay; type: cell-based; conditions: NIH3T3, 24 h, in the assay text read “XTT assay” for “MTT assay”; in short: as §1
[3] = test system: MCF7; experiment: Inhibition of DNA synthesis in human MCF7 cells at 15.32 ug/ml after 48 hrs by 5-bromo-20-deoxy-uridine incorporation method; type: functional; conditions: MCF7, 48 h
In short: (§2)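 MCF-7 seeded at 2 × 10^4 cells/well and exposed to compound for 48 h at the stated concentration. BrdU added for 2 h at 37 °C, then anti-BrdU-POD for 90 min, PBS washes and colorimetric substrate. Inhibition taken relative to untreated control absorbance (set as 0%). Means of two independent experiments ± SD of four wells.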

[4] = test system: MCF7; experiment: Induction of apoptosis in human MCF7 cells assessed as necrotic cells level at cytotoxic IC50 level after 24 hrs by Annexin V/PI dual staining based flow cytometry (reference value: 3.66 %); type: functional
[5] = test system: MCF7; experiment: Induction of apoptosis in human MCF7 cells assessed as early apoptotic cells level at cytotoxic IC50 level after 24 hrs by Annexin V/PI dual staining based flow cytometry (reference value: 0.46%); type: functional
[6] = test system: MCF7; experiment: Inhibition of DNA synthesis in human MCF7 cells at 0.5 times cytotoxic IC50 level after 24 hrs by 5-bromo-20-deoxy-uridine incorporation method; type: functional
In short: (§3)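 BrdU ELISA on MCF-7 seeded at 2 × 10^4 cells/well. Compounds given at IC50/2, IC50 and 2 × IC50 (from the XTT assay) for 24 h or 48 h. BrdU added for 2 h at 37 °C, then anti-BrdU-POD for 90 min, three PBS washes and colorimetric substrate. Untreated control absorbance set as 0% inhibition. Means of two independent experiments ± SD of four wells; cisplatin positive control.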

[7] = test system: MCF7; experiment: Induction of apoptosis in human MCF7 cells assessed as viable cells level at cytotoxic IC50 level after 24 hrs by Annexin V/PI dual staining based flow cytometry (reference value: 94.36 %); type: functional
[8] = test system: MCF7; experiment: Inhibition of DNA synthesis in human MCF7 cells at 61.26 ug/ml after 48 hrs by 5-bromo-20-deoxy-uridine incorporation method; type: functional; conditions: MCF7, 48 h; in short: as §2
[9] = test system: MCF7; experiment: Inhibition of DNA synthesis in human MCF7 cells at cytotoxic IC50 level after 24 hrs by 5-bromo-20-deoxy-uridine incorporation method; type: functional; in short: as §3
[10] = test system: MCF7; experiment: Inhibition of DNA synthesis in human MCF7 cells at 2 times cytotoxic IC50 level after 24 hrs by 5-bromo-20-deoxy-uridine incorporation method; type: functional; in short: as §3
[11] = test system: MCF7; experiment: Inhibition of DNA synthesis in human MCF7 cells at 30.63 ug/ml after 48 hrs by 5-bromo-20-deoxy-uridine incorporation method; type: functional; conditions: MCF7, 48 h; in short: as §2
[12] = test system: MCF7; experiment: Induction of apoptosis in human MCF7 cells assessed as late apoptotic cells level at cytotoxic IC50 level after 24 hrs by Annexin V/PI dual staining based flow cytometry (reference value: 1.52 %); type: functional
[13] = test system: MCF7; experiment: Inhibition of DNA synthesis in human MCF7 cells at 2 times cytotoxic IC50 level after 48 hrs by 5-bromo-20-deoxy-uridine incorporation method; type: functional; in short: as §3
[14] = test system: MCF7; experiment: Inhibition of DNA synthesis in human MCF7 cells at 0.5 times cytotoxic IC50 level after 48 hrs by 5-bromo-20-deoxy-uridine incorporation method; type: functional; in short: as §3
[15] = test system: MCF7; experiment: Inhibition of DNA synthesis in human MCF7 cells at cytotoxic IC50 level after 48 hrs by 5-bromo-20-deoxy-uridine incorporation method; type: functional; in short: as §3
[16] = test system: MCF7; experiment: Inhibition of DNA synthesis in human MCF7 cells at 22.09 ug/ml after 48 hrs by 5-bromo-20-deoxy-uridine incorporation method; type: functional; conditions: MCF7, 48 h; in short: as §2
[17] = test system: MCF7; experiment: Inhibition of DNA synthesis in human MCF7 cells at 44.18 ug/ml after 48 hrs by 5-bromo-20-deoxy-uridine incorporation method; type: functional; conditions: MCF7, 48 h; in short: as §2

SMILES | pIC50 [1] | pIC50 [2] | other results
COc1cccc(N2CCN(CC(=O)N3CCN(c4nnc(-c5ccccc5)c(-c5ccccc5)n4)CC3)CC2)c1 | < 3.04 | 3.44 | 
COc1ccc(N2CCN(CC(=O)N3CCN(c4nnc(-c5ccc(C)cc5)c(-c5ccc(C)cc5)n4)CC3)CC2)cc1 | 4.28 | 3.94 | inhibition at 15.32 µg/mL [3]: 76.7%; Activity [4]: 26.7%; Activity [5]: 0.6%; inhibition (INH) [6]: 56.94%; Activity [7]: 66.5%; inhibition at 61.26 µg/mL [8]: 88.9%; inhibition (INH) [9]: 77.82%; inhibition (INH) [10]: 88.52%; inhibition at 30.63 µg/mL [11]: 86%; Activity [12]: 6.2%
COc1ccc(N2CCN(CC(=O)N3CCN(c4nnc(-c5ccccc5)c(-c5ccccc5)n4)CC3)CC2)cc1 | < 3.04 | < 3.04 | 
COc1ccc(N2CCN(CC(=O)N3CCN(c4nnc(-c5ccc(Cl)cc5)c(-c5ccc(Cl)cc5)n4)CC3)CC2)cc1 | < 3.09 | < 3.09 | 
COc1ccc(-c2nnc(N3CCN(C(=O)CN4CCN(c5cccc(OC)c5)CC4)CC3)nc2-c2ccc(OC)cc2)cc1 | < 3.09 | < 3.09 | 
COc1ccccc1N1CCN(CC(=O)N2CCN(c3nnc(-c4ccc(Cl)cc4)c(-c4ccc(Cl)cc4)n3)CC2)CC1 | 3.48 | 3.39 | 
Cc1ccc(-c2nnc(N3CCN(C(=O)CN4CCN(c5ccc(Cl)cc5)CC4)CC3)nc2-c2ccc(C)cc2)cc1 | 3.18 | 3.25 | 
Cc1ccc(-c2nnc(N3CCN(C(=O)CN4CCN(c5ccc([N+](=O)[O-])cc5)CC4)CC3)nc2-c2ccc(C)cc2)cc1 | 3.07 | < 3.07 | 
O=C(CN1CCN(c2cccc(Cl)c2)CC1)N1CCN(c2nnc(-c3ccccc3)c(-c3ccccc3)n2)CC1 | 4.25 | 3.75 | Activity [4]: 11.5%; Activity [5]: 2.2%; inhibition (INH) [13]: 70.18%; inhibition (INH) [6]: 26.06%; inhibition (INH) [14]: 56.59%; Activity [7]: 76.9%; inhibition (INH) [15]: 61.16%; inhibition (INH) [9]: 31.36%; inhibition (INH) [10]: 41.48%; Activity [12]: 9.4%
O=C(CN1CCN(c2ccc(Cl)cc2)CC1)N1CCN(c2nnc(-c3ccccc3)c(-c3ccccc3)n2)CC1 | 4.25 | 3.95 | Activity [4]: 11.2%; Activity [5]: 2.1%; inhibition (INH) [13]: 62.34%; inhibition (INH) [14]: 24.98%; Activity [7]: 76.4%; inhibition (INH) [15]: 52.05%; Activity [12]: 10.3%
COc1ccccc1N1CCN(CC(=O)N2CCN(c3nnc(-c4ccc(C)cc4)c(-c4ccc(C)cc4)n3)CC2)CC1 | 4.23 | 3.88 | Activity [4]: 28.2%; Activity [5]: 2.6%; inhibition at 22.09 µg/mL [16]: 78.5%; inhibition at 44.18 µg/mL [17]: 78.7%; Activity [7]: 63.4%; Activity [12]: 5.8%
COc1ccc(-c2nnc(N3CCN(C(=O)CN4CCN(c5ccc(Cl)cc5)CC4)CC3)nc2-c2ccc(OC)cc2)cc1 | 3.22 | < 3.09 | 
Cc1ccc(-c2nnc(N3CCN(C(=O)CN4CCN(c5cccc(Cl)c5)CC4)CC3)nc2-c2ccc(C)cc2)cc1 | 3.10 | 3.07 | 
COc1ccc(-c2nnc(N3CCN(C(=O)CN4CCN(c5cccc(Cl)c5)CC4)CC3)nc2-c2ccc(OC)cc2)cc1 | < 3.09 | < 3.09 | 
COc1ccccc1N1CCN(CC(=O)N2CCN(c3nnc(-c4ccccc4)c(-c4ccccc4)n3)CC2)CC1 | 3.78 | 3.35 | Activity [4]: 17.1%; Activity [5]: 0%; inhibition [13]: Active; inhibition (INH) [6]: 22.44%; inhibition [14]: Active; Activity [7]: 82.5%; inhibition [15]: Active; inhibition (INH) [9]: 76.35%; inhibition (INH) [10]: 81.61%; Activity [12]: 0.4%
COc1ccc(-c2nnc(N3CCN(C(=O)CN4CCN(c5ccc(OC)cc5)CC4)CC3)nc2-c2ccc(OC)cc2)cc1 | < 3.09 | < 3.09 | 

SMILES | pIC50 [1] | pIC50 [2] | other results
COc1cccc(N2CCN(CC(=O)N3CCN(c4nnc(-c5ccc(Cl)cc5)c(-c5ccc(Cl)cc5)n4)CC3)CC2)c1 | 3.83 | 3.69 | Activity [4]: 24.5%; Activity [5]: 0.9%; Activity [7]: 71.3%; Activity [12]: 3.3%
O=C(CN1CCN(c2ccc(Cl)cc2)CC1)N1CCN(c2nnc(-c3ccc(Cl)cc3)c(-c3ccc(Cl)cc3)n2)CC1 | < 3.10 | < 3.10 | 
O=C(CN1CCN(c2ccccc2Cl)CC1)N1CCN(c2nnc(-c3ccc(Cl)cc3)c(-c3ccc(Cl)cc3)n2)CC1 | 3.40 | < 3.10 | 
Cc1ccc(-c2nnc(N3CCN(C(=O)CN4CCN(c5ccccc5)CC4)CC3)nc2-c2ccc(C)cc2)cc1 | 3.04 | < 3.04 | 
O=C(CN1CCN(c2cccc(Cl)c2)CC1)N1CCN(c2nnc(-c3ccc(Cl)cc3)c(-c3ccc(Cl)cc3)n2)CC1 | < 3.10 | < 3.10 | 
O=C(CN1CCN(c2ccccc2Cl)CC1)N1CCN(c2nnc(-c3ccccc3)c(-c3ccccc3)n2)CC1 | 3.58 | 3.46 | 
O=C(CN1CCN(c2ccc([N+](=O)[O-])cc2)CC1)N1CCN(c2nnc(-c3ccccc3)c(-c3ccccc3)n2)CC1 | < 3.05 | < 3.05 | 
COc1ccc(-c2nnc(N3CCN(C(=O)CN4CCN(c5ccc([N+](=O)[O-])cc5)CC4)CC3)nc2-c2ccc(OC)cc2)cc1 | < 3.10 | < 3.10 | 
COc1cccc(N2CCN(CC(=O)N3CCN(c4nnc(-c5ccc(C)cc5)c(-c5ccc(C)cc5)n4)CC3)CC2)c1 | 3.06 | < 3.06 | 
COc1ccc(-c2nnc(N3CCN(C(=O)CN4CCN(c5ccccc5OC)CC4)CC3)nc2-c2ccc(OC)cc2)cc1 | < 3.09 | < 3.09 | 
COc1ccc(-c2nnc(N3CCN(C(=O)CN4CCN(c5ccccc5Cl)CC4)CC3)nc2-c2ccc(OC)cc2)cc1 | < 3.09 | < 3.09 | 
COc1ccc(-c2nnc(N3CCN(C(=O)CN4CCN(c5ccccc5)CC4)CC3)nc2-c2ccc(OC)cc2)cc1 | < 3.06 | < 3.06 | 
O=C(CN1CCN(c2ccc([N+](=O)[O-])cc2)CC1)N1CCN(c2nnc(-c3ccc(Cl)cc3)c(-c3ccc(Cl)cc3)n2)CC1 | < 3.10 | < 3.10 | 
Cc1ccc(-c2nnc(N3CCN(C(=O)CN4CCN(c5ccccc5Cl)CC4)CC3)nc2-c2ccc(C)cc2)cc1 | 3.07 | < 3.07 | 
O=C(CN1CCN(c2ccccc2)CC1)N1CCN(c2nnc(-c3ccc(Cl)cc3)c(-c3ccc(Cl)cc3)n2)CC1 | < 3.07 | < 3.07 | 
O=C(CN1CCN(c2ccccc2)CC1)N1CCN(c2nnc(-c3ccccc3)c(-c3ccccc3)n2)CC1 | < 3.02 | < 3.02 | 
